Test results from PubChem BioAssay AID588705 (Broad Institute, 2011).
The source made the active and inactive calls. How the calls were made is not given here.

system: not listed separately; experiment: MDA-MB-231 breast cancer cell cytotoxicity, dose response, CellTiter-Glo luminescence, dry powder (AID 588705); conditions: MDA-MB-231 viability, CellTiter-Glo luminescence, 72 h
Method in brief: (§1)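 Assay system: MDA231 (MDA-MB-231) human breast cancer cell line; Input: 1000 cells/well; Medium: serum-free DMEM/MEGM screening medium with hydrocortisone, insulin, EGF, BPE; Schedule: compound added 24 h post-seeding, then 72 h exposure; Measured by: CellTiter-Glo luminescence for cell viability; Control set: DMSO-only negative control wells.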

Structure (SMILES) | outcome
O=C(N/N=C/c1ccc[nH]1)c1cc2ccccc2o1 | inactive

system: MDA-MB-231 viability, CellTiter-Glo luminescence, 72 h; experiment: as above; conditions: not given
Method in brief: as §1

Structure (SMILES) | AC50 [µM]
O=C(COc1c(Cl)cc(Cl)cc1Cl)N/N=C/c1ccc[nH]1 | 2.81
Cc1cc(Cl)ccc1OCC(=O)N/N=C/c1ccc[nH]1 | 16.7
O=C(COc1ccc(Cl)cc1Cl)N/N=C/c1cnc[nH]1 | 31.6
CC(C)(C)c1ccc2c(c1)OC(C(=O)N/N=C/c1ccc[nH]1)CO2 (configuration not stated) | 14.7
O=C(COc1cc(Cl)ccc1Cl)N/N=C/c1ccc[nH]1 | 7.24
O=C(COc1ccc(Cl)cc1Cl)N/N=C/c1ccc[nH]1 | 47.6
